Rad51 HR inh: Rad51 (human) homologous recombination inhibition | 0.085% of 200,000 active | Q06609 | inhibition, % at 10 µM | hRad51 DNA strand exchange, fluorescence dequenching;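 active means inhibition above 40% at the single screening dose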;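 further: 0% = DMSO control wells and 100% = blanks with heterologous ssDNA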
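material = hRad51 filaments on single-stranded DNA | timing = filaments 15 min 37 °C, then compound 30 min | signal = FRET fluorescence dequenching, excitation 485 nm, emission 520 nm | benchmarks = control wells and blank wells on each plate | evaluation = percent inhibition relative to plate controls and blanks | compound = 10 µM final, single point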
WT yeast gro inh: growth inhibition of WT yeast, mitochondrial fusion screen; mitochondrial fusion phenotypic screen, WT strain; inhibition, % at 10 µM; 2.1% of 190,000 active; AID 1362; in the data active means inhibition above about 58%; tested in S. cerevisiae
Calpain2 inh: calpain II (pig) inhibition | 0.37% of 220,000 active | purified calpain II, fluorogenic peptide substrate, 30 min | inhibition, % at 16 µM;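 active means inhibition above about 50%, limit read from the data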
L major viab: inhibitors of Leishmania major promastigote growth | Leishmania major promastigotes, resazurin fluorescence viability | 9% of 200,000 active | inhibition, % at 10 µM; in the data active means inhibition above about 50%;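 further: promastigotes grown with compound for 44 hours at 28 °C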
PMI activator: increases human mannose-6-phosphate isomerase activity | P34949 | purified human PMI, coupled resazurin fluorescence, 20 min; hits give high values; 1 = vehicle control, 0 substrate-free wells | activation factor at 20 µM | 0.005% of 190,000 active;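 active means activation factor of 2 or more at 20 µM, relative to plate controls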
Target sequence (P34949 whole entry, looked up): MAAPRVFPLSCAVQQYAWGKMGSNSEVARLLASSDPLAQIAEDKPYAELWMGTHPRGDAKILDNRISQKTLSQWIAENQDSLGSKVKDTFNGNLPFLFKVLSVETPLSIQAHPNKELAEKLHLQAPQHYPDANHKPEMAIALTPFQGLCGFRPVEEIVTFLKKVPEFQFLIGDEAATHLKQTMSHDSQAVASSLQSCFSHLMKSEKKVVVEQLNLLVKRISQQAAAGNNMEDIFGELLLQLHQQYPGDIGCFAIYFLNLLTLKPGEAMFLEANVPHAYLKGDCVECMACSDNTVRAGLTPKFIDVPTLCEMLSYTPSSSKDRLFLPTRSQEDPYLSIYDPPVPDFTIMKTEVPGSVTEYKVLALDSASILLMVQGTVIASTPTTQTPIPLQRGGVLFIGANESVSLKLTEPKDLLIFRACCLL
PMI act hi M6P: increases human PMI activity with near-saturating mannose 6-phosphate; P34949; coupled PMI enzyme assay, resazurin fluorescence, 20 min; hits give high values; 1 = untreated enzyme, 0 = substrate-free blank; activation factor at 20 µM; 0.34% of 190,000 active; AID 1216;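 active means activation factor of 2 or more at 20 µM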
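Test system: human phosphomannose isomerase with PGI, G6PDH, diaphorase coupling enzymes / Doses: 20 µM compound, 1% DMSO / Times: enzyme reaction with compound 20 min at room temperature / Measured by: Diaphorase-driven resazurin-to-resorufin fluorescence, excitation 544, emission 590 nm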
* = called active by the depositor; / = not tested or not shown. Hits are enriched below; roughly 9.8% of the tested compounds scored in any of these assays.

SMILES | Rad51 HR inh | WT yeast gro inh | Calpain2 inh | L major viab | PMI activator | PMI act hi M6P
Cc1ccc(N=Cc2c(O)n(-c3cc(Cl)ccc3N3CCOCC3)c(=O)c3ccccc23)cc1C | -3.6 | 8.2 | -29.0 | 69.8* | 0.9 | 0.9
O=[N+]([O-])c1nn(-c2ccc3c(c2)OCCO3)n(O)c1=NCCC1=CCCCC1 | 4.2 | 1.5 | 4.7 | 63.0* | 0.9 | 0.9
CN(Cc1ccccc1)C(=O)c1ccc2c(c1)OCCO2 | 4.3 | 4.1 | -13.7 | -11.1 | 1.1 | 1.1
O=C(NC1CCCCC1)c1ccc(S(=O)(=O)NCc2ccco2)cc1 | -4.6 | 5.9 | -3.5 | 5.7 | 1 | 0.9
CCOC(=O)c1c(NC(NC(C)=O)C(Cl)(Cl)Cl)sc2c1CCCC2 (stereo not drawn) | 3.0 | 67.5* | 2.9 | 26.5 | 0.8 | 0.8
Cc1nc(-c2ccc(NC(=O)CC(C)C)cc2)cs1 | / | -5.5 | -10.1 | 1.0 | 1.1 | 0.7
O=C(CN(Cc1ccco1)C(=O)CCC(=O)Nc1nccs1)NCc1ccccc1 | 124.7* | 2.4 | -5.3 | -8.9 | 1 | 1
O=C(/C=C/c1ccccc1O)c1ccc(Cl)cc1 | -13.6 | 48.0 | 14.4 | 99.9* | 0.7 | 0.8
COc1cccc(C(=O)/C(C#N)=N/Nc2cccc(-c3ccnc(C)n3)c2)c1 | 12.5 | / | 13.2 | / | / | /
CCN1/C(=C/c2ccc3cc(C)ccc3[n+]2C)Sc2ccc3sccc3c21 | 31.3 | 95.2* | -73.3 | 100.5* | / | /
Cc1cc(C)c(S(=O)(=O)c2ccccc2C)c(Oc2ccccc2)n1 | 13.6 | 6.1 | 7.1 | 17.8 | 0.9 | 0.9
COc1ccc(CCNC(=O)c2cn3ccc(C)cc3n2)cc1OC | 4.0 | 10.3 | 21.8 | -4.4 | 1 | 0.9
Cc1cccc2cc(C#N)c(N3CCC(O)CC3)nc12 | 7.0 | -8.2 | -213.1 | 2.9 | 1 | 0.9
CN(Cc1ccccc1)C(=O)Cn1c(=O)oc2cc(S(=O)(=O)N3CCCC3)ccc21 | -0.6 | 1.8 | -16.7 | 100.2* | 1 | 1
Cc1cc2cc3c(cc2nc1SCc1ccc(C(=O)O)cc1)OCCO3 | -6.3 | 50.2 | 21.0 | -2.6 | 1.1 | 0.9
C/C(=N\Nc1ccc(F)cc1)c1ccncc1 | 4.4 | 23.3 | -4.5 | 84.4* | 1.6 | 2.5*
CCOC(=O)C1(CCOc2ccccc2)CCN(Cc2ccncc2)CC1 | 5.2 | -0.9 | -31.6 | 86.4* | / | /
CCOC(=O)C(CC)(CC)C(=O)/C=C/c1ccc(Br)cc1 | -3.0 | 61.4* | 6.1 | 83.0* | 0.9 | 0.9
CCNc1ccc2noc3c2c1C(=O)c1ccccc1-3 | -2.5 | 45.6 | -6.0 | 9.3 | 0.7 | 0.5
CC(C)(C)c1ccc(/C=C(\C#N)C(=O)NCCN2CCOCC2)cc1 | -26.5 | -4.2 | -28.1 | 25.5 | 0.9 | 0.9
O=C(CSc1cccs1)Nc1cccc2ccccc12 | 2.1 | -4.0 | 17.9 | 63.7* | 0.9 | 1
c1ccc(Cn2nnnc2C(c2cccnc2)N2CCN(C3CCCCC3)CC2)cc1 (stereo not drawn) | 2.2 | 5.3 | -12.4 | -7.8 | 1.1 | 1.2
COc1ccc(S(=O)(=O)Oc2ccc3c(c2)O/C(=C\c2cccnc2)C3=O)cc1 | 9.1 | 8.5 | -326.9 | 85.8* | 0.9 | 1
COc1ccc2ccccc2c1/C=N/NC(=S)Nc1cc(S(=O)(=O)N2CCOCC2)ccc1N1CCOCC1 | 3.7 | -0.5 | -90.9 | 33.7 | 1 | 0.7
Cc1ccccc1NC(=O)CSc1n[nH]c(-c2ccco2)n1 | -6.7 | 12.4 | 18.8 | -2.6 | 0.9 | 0.9
Cc1ccc2nc(NNC(=O)c3ccc4c(c3)OCCO4)sc2c1 | / | 3.7 | 24.2 | -11.2 | 1 | 1.1
Cc1cccc(C(=O)O/N=C/c2ccc(Br)cc2)c1 | -1.8 | 60.3* | 0.4 | -5.5 | 1 | 1
CN(C)N=Nc1nc2c(c(=O)n(C)c(=O)n2C)n1CC1CO1 (stereo not drawn) | 7.0 | / | 14.6 | / | / | /
CNC(=S)N1N=C(c2ccc(Br)cc2)CC1c1ccc(Br)cc1 (stereo not drawn) | 1.0 | 6.7 | -14.5 | 100.2* | 1 | 1
S=C(Nc1ccc(Cl)c(Cl)c1)N1CCOCC1 | / | -1.2 | 20.6 | 21.7 | 0.8 | 0.9

High-throughput results deposited in PubChem BioAssay by several laboratories.
